Results: ChEMBL document CHEMBL1147705, “Imidazolylpyrimidine based CXCR2 chemokine receptor antagonists” (Bioorg Med Chem Lett, 2006)

Legend:
[1] = Oral bioavailability in rat at […], iv and po; type: ADME, organism-based; conditions: in vivo
[2] = target: T1, C-X-C chemokine receptor type 2 (Homo sapiens, UniProt P25025); experiment: Binding affinity to human CXCR2 receptor transfected in CHO cell; type: cell-based
T1 sequence (P25025 whole entry): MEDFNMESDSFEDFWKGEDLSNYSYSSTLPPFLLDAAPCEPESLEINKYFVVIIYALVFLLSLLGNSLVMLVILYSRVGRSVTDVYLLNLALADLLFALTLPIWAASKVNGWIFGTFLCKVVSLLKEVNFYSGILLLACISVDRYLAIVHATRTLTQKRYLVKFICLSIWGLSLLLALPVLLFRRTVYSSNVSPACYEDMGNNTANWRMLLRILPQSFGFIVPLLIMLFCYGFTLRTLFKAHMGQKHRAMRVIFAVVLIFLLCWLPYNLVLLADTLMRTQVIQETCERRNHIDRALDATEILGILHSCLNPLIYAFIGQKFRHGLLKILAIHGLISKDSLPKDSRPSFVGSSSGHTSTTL

[3] = Stability in rat liver microsome at 10 uM after 30 min; type: ADME; conditions: liver microsomes, read-out: Stability
Method in brief: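 Compound at 10 µM incubated with rat liver microsomal enzyme (300 nM) for 30 min at 37 °C; percent of parent remaining after 30 min quantified by LC. Values are means of at least two experiments, standard deviation <±30%.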

[4] = AUC (infinity) in rat at 4 umol/kg, po; type: ADME, organism-based; design: dose 4 umol/kg, route oral, time infinity; conditions: plasma
Method in brief: (§1)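 Rats (n = 3) dosed 4 µmol/kg by iv and po routes; plasma pharmacokinetic profile followed after each route to derive the parameters.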

[5] = Clearance in dog at 2 umol/kg, iv and 4 umol/kg, po; type: ADME, organism-based, Canis lupus familiaris; conditions: in vivo
[6] = Volume of distribution in dog at 2 umol/kg, iv and 4 umol/kg, po; type: ADME, organism-based, Canis lupus familiaris; conditions: in vivo, read-out: Vdss
[7] = AUC (infinity) in dog at 4 umol/kg, po; type: ADME, organism-based, Canis lupus familiaris; design: dose 4 umol/kg, route oral, time infinity; conditions: plasma
[8] = Clearance in rat at 4 umol/kg, iv and po; type: ADME, organism-based; conditions: in vivo; method in brief: as §1
[9] = Cmax in rat at 4 umol/kg, po; type: ADME, organism-based; design: dose 4 umol/kg, route oral; conditions: in vivo; method in brief: as §1
[10] = Cmax in dog at 4 umol/kg, po; type: ADME, organism-based, Canis lupus familiaris; design: dose 4 umol/kg, route oral; conditions: in vivo
[11] = Oral bioavailability in dog at 2 umol/kg, iv and 4 umol/kg, po; type: ADME, organism-based, Canis lupus familiaris; conditions: in vivo
[12] = Half life in dog at 2 umol/kg, iv and 4 umol/kg, po; type: ADME, organism-based, Canis lupus familiaris; conditions: in vivo
[13] = Half life in rat at 4 umol/kg, iv and po; type: ADME, organism-based; conditions: in vivo; method in brief: as §1
[14] = Volume of distribution in rat at 4 umol/kg, iv and po; type: ADME, organism-based; conditions: in vivo, read-out: Vdss; method in brief: as §1

| Ki [2] [nM] | remaining at 0.5 h, 10 µM [3] [%] | SMILES | other results |
| --- | --- | --- | --- |
| 57 | 77 | CCOCCCNC(=O)[C@H](CC(C)C)Nc1cc(CC)nc(-n2cnc(-c3ccc(OC(F)(F)F)cc3)c2)n1 | bioavailability [1]: 18% |
| 17 | 66 | CCCCc1cc(N[C@@H](CC(C)C)C(=O)NCCCOCC)nc(-n2cnc(-c3ccc(OC(F)(F)F)cc3)c2)n1 | bioavailability [1]: 7% |
| 100 | 2 | CCCCc1cc(N[C@@H](CC(C)C)C(=O)NCCCOCC)nc(-n2cnc(-c3ccccc3)c2)n1 |  |
| 14 | 80 | CCCCc1cc(N[C@@H](CC(C)C)C(=O)NCCCOCC)nc(-n2cnc(-c3ccc(C(F)(F)F)cc3)c2)n1 |  |
| > 10000 | 27 | CCCCc1cc(N[C@@H](CC(C)C)C(=O)NCCCOCC)nc(-n2ccnc2C)n1 |  |
| 90 | 25 | CCCCc1cc(N[C@@H](CC(C)C)C(=O)NCCCOCC)nc(-n2cnc(C)c2)n1 |  |
| 160 | 48 | CCCCc1cc(N[C@@H](CC(C)C)C(=O)NCCCOCC)nc(-n2cnc(-c3ccc([N+](=O)[O-])cc3)c2)n1 |  |
| 43 | 50 | CCCCc1cc(N[C@@H](CC(C)C)C(=O)NCCCOCC)nc(-n2cnc(-c3ccc(C#N)cc3)c2)n1 |  |
| 600 |  | CCCCc1cc(N[C@@H](CC(C)C)C(=O)NCCCOCC)nc(-n2cnc(-c3ccc(N)cc3)c2)n1 |  |
| > 10000 | 30 | CCCCc1cc(N[C@@H](CC(C)C)C(=O)NCCCOCC)nc(-n2cncn2)n1 |  |
| 27 | 54 | CCCCc1cc(N[C@@H](CC(C)C)C(=O)NCCCOCC)nc(-n2cnc(-c3ccc(Cl)cc3)c2)n1 |  |
| 37 | 20 | CCCCc1cc(N[C@@H](CC(C)C)C(=O)NCCCOCC)nc(-n2cnc(-c3ccc(F)cc3)c2)n1 |  |
| 60 | 26 | CCCCCCCCSc1cc(N[C@@H](CC(C)C)C(=O)NCCCOCC)nc(-n2ccnc2)n1 |  |
| 42 | 30 | CCCCc1cc(N[C@@H](CC(C)C)C(=O)NCCCOCC)nc(-n2cnc(-c3ccc(OC)cc3)c2)n1 |  |
| 35 | 55 | CCCc1cc(N[C@@H](CC(C)C)C(=O)NCCCOCC)nc(-n2cnc(-c3cccc(OC(F)(F)F)c3)c2)n1 | bioavailability [1]: 7% |
| 200 | 5 | CCOCCCNC(=O)[C@H](CC(C)C)Nc1ccnc(-n2cnc(-c3ccc(OC(F)(F)F)cc3)c2)n1 | bioavailability [1]: 4% |
| 120 | 36 | CCCCCCCCc1cc(N[C@@H](CC(C)C)C(=O)NCCCOCC)nc(-n2ccnc2)n1 |  |
| > 5000 | 52 | CCCCc1cc(N[C@@H](CC(C)C)C(=O)NCCCOCC)nc(-c2ccncc2)n1 |  |
| 6000 | 83 | CCOCCCNC(=O)[C@H](CC(C)C)Nc1cc(C(C)(C)C)nc(-n2ccnc2)n1 |  |
| 50 | 13 | CCCc1cc(N[C@@H](CC(C)C)C(=O)NCCCOCC)nc(-n2cnc(-c3ccccc3OC(F)(F)F)c2)n1 | bioavailability [1]: 5% |
| 290 | 50 | CCCCCCc1cc(N[C@@H](CC(C)C)C(=O)NCCCOCC)nc(-n2ccnc2)n1 |  |
| 44 | 67 | CCOCCCNC(=O)[C@H](CC(C)C)Nc1cc(C)nc(-n2cnc(-c3ccc(OC(F)(F)F)cc3)c2)n1 | bioavailability [1]: 22% |
| 25 | 74 | CCCc1cc(N[C@@H](CC(C)C)C(=O)NCCCOCC)nc(-n2cnc(-c3ccc(OC(F)(F)F)cc3)c2)n1 | AUC(0-inf) [4]: 2.43 µM·h; clearance [5]: 12.1 mL/min/kg; bioavailability [1]: 33%; Vd [6]: 2.79 L/kg; AUC(0-inf) [7]: 1.39 µM·h; clearance [8]: 9.83 mL/min/kg; Cmax [9]: 660 nM; Cmax [10]: 300 nM; bioavailability [11]: 25%; half-life [12]: 66 min; half-life [13]: 162 min; Vd [14]: 1.99 L/kg |
| 40 | 35 | CCCCc1cc(N[C@@H](CC(C)C)C(=O)NCCCOCC)nc(-n2cnc(-c3ccc(C)cc3)c2)n1 |  |
| 85 | 13 | CCCCc1cc(N[C@@H](CC(C)C)C(=O)NCCCOCC)nc(-n2cnc(C(C)(C)C)c2)n1 |  |
| 1700 | 68 | CCCCc1cc(N[C@@H](CC(C)C)C(=O)NCCCOCC)nc(-n2ccnc2)n1 |  |
| 32 | 65 | CCCCc1cc(N[C@@H](CC(C)C)C(=O)NCCCOCC)nc(-n2cnc(-c3ccc(O)cc3)c2)n1 |  |
| 750 | 36 | CCCCc1cc(N[C@@H](CC(C)C)C(=O)NCCCOCC)nc(-c2cccnc2)n1 |  |
